pIC50: −log10 of the molar value. Activity calls are given as the source filed them. No cut-off for these calls is given here. Bounds are passed on as bounds.

As a reminder, the pIC50 is the negative decadic logarithm of the IC50, by convention in mol/L.

Test [1] can be described thus: Antiproliferative activity against human LS 174T cells by cell viability analyzer. Type of test: functional, cell-based. The note with it: LS174T. The essentials: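 LS174T colon cancer cells seeded at 3 × 10^4 cells/mL, treated next day with compounds at 1–300 nM (freshly made DMSO stocks diluted in buffer). Proliferation read by automated cell viability counting. Triplicate at each concentration; IC50 from concentration–response curves by nonlinear regression one-site fit.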

The target in test [2] is S-adenosylmethionine synthase isoform type-2 (Homo sapiens) (UniProt P31153). Kind of test: Inhibition of recombinant His-tagged MAT2A (unknown origin) using L-methionine and ATP at 30 uM. The gist of the method: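 Purified His-tagged MAT2A holoenzyme (3 μg) preincubated with compound (30 μM final) 10 min at room temperature, then given L-methionine (50 μM) and ATP (50 μM) in 50 mM Tris pH 8.0, 50 mM KCl, MgCl2; 25 min at room temperature. Released Pi measured by malachite green absorbance at 635 nm; triplicate; activity expressed relative to reference lead.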

Test [3] is described as follows: Ratio of IC50 for human ERG to IC50 for inhibition of human LS174T cell proliferation.
For test [4], the target named is Voltage-gated inwardly rectifying potassium channel KCNH2 (Homo sapiens, UniProt Q12809). Kind of test: Inhibition of human ERG over-expressed in HEK293 cell membrane by [3H]dofetilide binding assay. The format is cell membranes.
Sequence of Voltage-gated inwardly rectifying potassium channel KCNH2 (Q12809 whole entry): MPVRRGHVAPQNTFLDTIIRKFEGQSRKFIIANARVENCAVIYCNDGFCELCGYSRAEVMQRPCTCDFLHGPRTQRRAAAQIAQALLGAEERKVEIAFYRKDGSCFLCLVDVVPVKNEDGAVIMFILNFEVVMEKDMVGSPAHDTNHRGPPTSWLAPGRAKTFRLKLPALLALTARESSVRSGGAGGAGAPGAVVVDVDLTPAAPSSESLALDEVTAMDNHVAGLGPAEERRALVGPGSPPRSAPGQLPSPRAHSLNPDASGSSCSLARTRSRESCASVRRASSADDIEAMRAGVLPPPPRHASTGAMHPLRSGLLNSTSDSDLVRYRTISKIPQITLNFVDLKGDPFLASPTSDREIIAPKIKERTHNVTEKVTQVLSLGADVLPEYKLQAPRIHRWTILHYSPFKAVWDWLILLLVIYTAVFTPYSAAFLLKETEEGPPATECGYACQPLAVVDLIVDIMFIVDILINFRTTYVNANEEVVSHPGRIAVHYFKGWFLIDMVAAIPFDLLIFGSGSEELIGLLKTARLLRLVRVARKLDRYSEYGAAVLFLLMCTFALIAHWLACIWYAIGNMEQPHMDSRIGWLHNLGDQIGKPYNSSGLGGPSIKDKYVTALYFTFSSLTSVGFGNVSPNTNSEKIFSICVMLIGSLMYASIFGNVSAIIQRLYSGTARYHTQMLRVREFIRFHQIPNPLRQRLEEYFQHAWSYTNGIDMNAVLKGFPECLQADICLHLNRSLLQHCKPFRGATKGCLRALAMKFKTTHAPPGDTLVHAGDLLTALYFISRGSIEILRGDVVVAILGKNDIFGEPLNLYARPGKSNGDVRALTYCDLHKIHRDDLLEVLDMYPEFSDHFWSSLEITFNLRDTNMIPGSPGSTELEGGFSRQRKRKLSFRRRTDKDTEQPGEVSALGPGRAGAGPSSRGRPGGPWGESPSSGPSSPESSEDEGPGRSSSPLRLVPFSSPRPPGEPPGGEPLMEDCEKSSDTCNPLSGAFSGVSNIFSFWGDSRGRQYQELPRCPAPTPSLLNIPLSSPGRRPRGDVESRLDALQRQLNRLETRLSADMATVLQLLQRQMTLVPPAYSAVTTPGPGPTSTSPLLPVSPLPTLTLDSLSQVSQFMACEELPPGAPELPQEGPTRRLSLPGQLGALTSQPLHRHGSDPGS

Sequence of S-adenosylmethionine synthase isoform type-2 (Homo sapiens) (P31153 whole entry, looked up, canonical isoform): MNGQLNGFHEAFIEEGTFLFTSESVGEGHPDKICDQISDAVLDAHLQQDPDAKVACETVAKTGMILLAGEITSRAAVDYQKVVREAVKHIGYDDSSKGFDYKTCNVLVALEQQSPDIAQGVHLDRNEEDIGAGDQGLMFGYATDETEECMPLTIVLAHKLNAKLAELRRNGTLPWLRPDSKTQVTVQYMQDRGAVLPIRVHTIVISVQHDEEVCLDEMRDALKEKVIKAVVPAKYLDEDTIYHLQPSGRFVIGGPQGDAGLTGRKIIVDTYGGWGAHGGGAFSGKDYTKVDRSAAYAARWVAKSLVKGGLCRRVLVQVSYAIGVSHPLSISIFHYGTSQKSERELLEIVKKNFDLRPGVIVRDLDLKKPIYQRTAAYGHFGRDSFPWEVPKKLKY

In turn, `CNc1ncc(/C=C/c2c(Cl)cccc2Cl)cn1` had a pIC50 in test [1] below 6.70.

Regarding `CNc1ncc(/C=C/c2c(F)cccc2F)cn1`, the inhibition entry in test [2] was “Active”. Further, the pIC50 in test [1] was below 6.70.

In the case of `CN(C)c1ccc(/C=C/c2c(Cl)cccc2Cl)cc1`, the inhibition result in test [2] is “Active”. Moreover, in test [1], the pIC50 is 6.67.

For `CN(C)c1ccc(/C=C/c2c(F)cccc2Cl)nc1`, the Ratio IC50 in test [3] was found to be 1000. Moreover, the pIC50 in test [4] is 4.68; in test [1], 7.69. Moreover, the inhibition entry in test [2] is “Active”.

In the case of `CNc1ccc(/C=C/c2c(Cl)cccc2Cl)cc1`, the inhibition entry in test [2] is “Active”. The same compound gave a pIC50 in test [1] of 7.30.

As for `CNc1ccc(/C=C/c2c(F)cccc2F)cc1`, the Ratio IC50 in test [3] turned out to be 6500. Moreover, the pIC50 in test [4] was 4.31; in test [1], 8.12. In test [2], the inhibition entry was “Active”.

`CN(C)c1ncc(/C=C/c2c(F)cccc2F)cn1`: the Ratio IC50 in test [3] turned out to be 500. Moreover, the figures for the pIC50 in test [4] and in test [1] were 4.39 and below 6.70, respectively. For the same compound, the inhibition result in test [2] is “Active”.

As to `CNc1ccc(/C=C/c2c(F)cccc2F)cn1`, the pIC50 in test [1] is 7.52.

On to `CN(C)c1ccc(/C=C/c2c(Cl)cccc2Cl)nc1`, for which the inhibition result in test [2] is “Active”. This compound also gave a pIC50 in test [1] of 7.23.

In the case of `CCNc1ccc(/C=C/c2c(F)cccc2F)cn1`, the pIC50 in test [1] was 7.50.

With `CN(C)c1ccc(/C=C/c2c(Cl)cccc2Cl)cn1`, the inhibition result in test [2] is “Active”. Besides, the negative-log IC50 (pIC50) in test [1] was 7.52.

In the case of `CN(C)c1ccc(/C=C/c2c(F)cccc2Cl)cn1`, the Ratio IC50 in test [3] came to 12700. The values for the pIC50 in test [4] and in test [1] were 4.23 and 8.33, respectively. The inhibition entry in test [2] was “Active”.

`CN(C)c1ncc(/C=C/c2c(F)cccc2Cl)cn1` had a pIC50 in test [1] below 6.70.

`CNc1ccc(/C=C/c2c(F)cccc2Cl)cn1`: the Ratio IC50 in test [3] is 5000. Besides, the pIC50 in test [4] was 4.70; in test [1], 8.40. The inhibition entry in test [2] was “Active”.

Turning to `CNc1ccc(/C=C/c2c(F)cccc2Cl)cc1`, the Ratio IC50 in test [3] was 6600. For the same compound, the pIC50 in test [4] is 4.30; in test [1], 8.12. In addition, the inhibition entry in test [2] was “Active”.

Consider `CN(C)c1ccc(/C=C/c2c(F)cccc2Cl)cc1`, for which the inhibition entry in test [2] is “Active”. In addition, the pIC50 in test [1] is 7.72.

On to `CNc1ccc(/C=C/c2c(Cl)cccc2Cl)cn1`, for which, in test [1], the negative-log IC50 (pIC50) was 7.71.

As to `CCNc1ncc(/C=C/c2c(F)cccc2F)cn1`, the negative logarithm of the IC50 (pIC50) in test [1] was below 6.70.

Take `CN(C)c1ccc(/C=C/c2c(F)cccc2F)cc1`: the inhibition result in test [2] was “Active”. This compound also gave a pIC50 in test [1] of 7.57.

Turning to `CN(C)c1ccc(/C=C/c2c(F)cccc2F)nc1`, the Ratio IC50 in test [3] was found to be 400. Besides, the pIC50 in test [4] was 4.68; in test [1], 7.24. The inhibition entry in test [2] was “Active”.

Consider `CN(C)c1ccc(/C=C/c2c(F)cccc2F)cn1`, for which the inhibition entry in test [2] was “Active”. The same compound gave a pIC50 in test [1] of 7.88.

`CNc1ncc(/C=C/c2c(F)cccc2Cl)cn1` gave a negative logarithm of the IC50 (pIC50) in test [1] below 6.70.

`CN(C)c1ncc(/C=C/c2c(Cl)cccc2Cl)cn1`: the pIC50 in test [1] is below 6.70.

In test [1], `CCNc1ccc(/C=C/c2c(F)cccc2F)cc1` gave a pIC50 of 6.70.

For the origin of these results see ChEMBL document CHEMBL3352175, “2',6'-Dihalostyrylanilines, pyridines, and pyrimidines for the inhibition of the catalytic subunit of methionine S-adenosyltransferase-2” (J Med Chem, 2014).
